This note sets out measurements from ChEMBL document CHEMBL1275346, “Halogenation of 4-hydroxy/amino-3-methoxyphenyl acetamide TRPV1 agonists showed enhanced antagonism to capsaicin” (Bioorg Med Chem, 2010).

The target in assay [1] is T1, Transient receptor potential cation channel subfamily V member 1 (Rattus norvegicus, UniProt O35433). Briefly: Displacement of [3H]RTX from rat TRPV1 expressed in CHO cells. The class given is cell-based. In a few lines: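 Binding competition against [³H]RTX on rat TRPV1 heterologously expressed in CHO cells. Mean ± SEM from three or more experiments.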
T1 sequence (O35433 whole entry): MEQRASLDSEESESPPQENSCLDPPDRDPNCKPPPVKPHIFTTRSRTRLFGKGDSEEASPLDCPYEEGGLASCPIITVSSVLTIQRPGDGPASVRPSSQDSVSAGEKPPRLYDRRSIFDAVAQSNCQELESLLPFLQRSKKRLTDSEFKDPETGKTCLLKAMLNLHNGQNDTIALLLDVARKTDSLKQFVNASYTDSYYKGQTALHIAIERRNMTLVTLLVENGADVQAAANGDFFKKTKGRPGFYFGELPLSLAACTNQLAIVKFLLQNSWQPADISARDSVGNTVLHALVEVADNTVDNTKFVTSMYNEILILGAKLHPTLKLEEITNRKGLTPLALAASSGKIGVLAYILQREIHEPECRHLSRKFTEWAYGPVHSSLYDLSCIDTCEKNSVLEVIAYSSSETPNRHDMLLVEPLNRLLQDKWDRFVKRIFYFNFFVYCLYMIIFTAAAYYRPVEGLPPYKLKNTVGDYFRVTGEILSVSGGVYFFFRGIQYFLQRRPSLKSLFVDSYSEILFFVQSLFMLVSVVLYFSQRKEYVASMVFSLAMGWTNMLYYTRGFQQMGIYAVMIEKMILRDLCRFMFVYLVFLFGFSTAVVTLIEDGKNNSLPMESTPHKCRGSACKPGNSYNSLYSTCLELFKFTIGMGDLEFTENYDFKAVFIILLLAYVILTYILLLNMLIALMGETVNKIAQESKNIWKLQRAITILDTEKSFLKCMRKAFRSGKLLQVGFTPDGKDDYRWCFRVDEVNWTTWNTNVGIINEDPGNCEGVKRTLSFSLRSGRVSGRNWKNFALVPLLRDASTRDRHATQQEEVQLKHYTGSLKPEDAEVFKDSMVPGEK
The target in assay [2] is Transient receptor potential cation channel subfamily V member 1 (Rattus norvegicus) (UniProt O35433). In words: Agonist activity at rat TRPV1 expressed in CHO cells assessed as increase of capsaicin-induced calcium uptake relative to capsaicin. The assay is classed as functional, cell-based. Put shortly:
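⁴⁵Ca²⁺ uptake in CHO cells heterologously expressing rat TRPV1. Agonist efficacy is given as % of the maximal calcium uptake induced by 300 nM capsaicin. Mean ± SEM from three or more experiments.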

For assay [3] the target is unchanged. Briefly: Partial antagonist activity at rat TRPV1 expressed in CHO cells assessed as inhibition of capsaicin-induced calcium uptake. The class given is functional, cell-based. The note with it: concentration not given here. Put shortly: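 ⁴⁵Ca²⁺ uptake antagonism assay in CHO cells heterologously expressing rat TRPV1. The value is the extent of partial antagonism of capsaicin-induced uptake. Mean ± SEM from three or more experiments.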

The target of assay [4] is T1, Transient receptor potential cation channel subfamily V member 1. Briefly: Agonist activity at rat TRPV1 expressed in CHO cells assessed as increase of capsaicin-induced calcium uptake. The assay is classed as functional, cell-based. Put shortly:
(§1)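 Functional ⁴⁵Ca²⁺ uptake assay in CHO cells heterologously expressing rat TRPV1. Values are mean ± SEM from three or more experiments.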

For assay [5] the target is unchanged. In words: Antagonist activity at rat TRPV1 expressed in CHO cells assessed as inhibition of capsaicin-induced calcium uptake. The assay is classed as functional, cell-based. In a few lines: as §1

Transient receptor potential cation channel subfamily V member 1 (Rattus norvegicus), sequence (O35433 whole entry): as above

Consider `COc1cc(CC(=O)NCC(COC(=O)C(C)(C)C)Cc2ccc(C(C)(C)C)cc2)cc(Cl)c1O` (stereo not given), for which the Ki in assay [1] is 0.031 µM. For the same compound, the Activity in assay [2] came out at 25%. Further, in assay [3], the inhibition worked out at 76%.
On the same counts, the results for `CC(C)(C)C(=O)OCC(CNC(=O)Cc1ccc(O)c(Br)c1)Cc1ccc(C(C)(C)C)cc1` (stereo not given) are 0.0251 µM, 72% and 38%.
For `COc1cc(CC(=O)NCc2ccc(C(C)(C)C)cc2)ccc1O`, the Ki is 0.667 µM in assay [1] and “Not Active” in assay [5] (cho). The EC50 in assay [4] (read-out: EC50) was 0.082 µM.
Take `COc1cc(CC(=O)NCC(COC(=O)C(C)(C)C)Cc2ccc(C(C)(C)C)cc2)cc(I)c1O` (stereo not given): the Ki in assay [1] is 0.022 µM; in assay [5] (read-out: Ki) it was 0.0028 µM. Also, the EC50 result in assay [4] (cho) is on record as “Not Active”.
On the same counts, the results for `CC(C)(C)C(=O)OCC(CNC(=O)Cc1cc(Br)c(N)c(Br)c1)Cc1ccc(C(C)(C)C)cc1` (stereo not given) are 0.0113 µM, 0.0043 µM and “Not Active”.
For the compound `COc1cc(CC(=O)NCC(COC(=O)C(C)(C)C)Cc2ccc(C(C)(C)C)cc2)ccc1NS(C)(=O)=O` (stereo not given), the Ki in assay [1] was determined as 0.0845 µM. Also, the Activity in assay [2] amounted to 72%. The inhibition in assay [3] stood at 15%.
In the case of `COc1cc(CC(=O)NCC(COC(=O)C(C)(C)C)Cc2ccc(C(C)(C)C)cc2)cc(Cl)c1N` (stereo not given), the values for the Ki in assay [1] and in assay [5] (read-out: Ki) were 0.0335 µM and 0.00409 µM, respectively. In assay [4] (cho), the EC50 result is on record as “Not Active”.
On to `COc1cc(CC(=O)NCc2ccc(C(C)(C)C)cc2)c(I)cc1OC(C)=O`, for which the Ki in assay [1] worked out at 0.378 µM. Further, the Activity in assay [2] was determined as 8%. In addition, the inhibition in assay [3] amounted to 85%.
On the same counts, the results for `COc1cc(CC(=O)NCc2ccc(C(C)(C)C)cc2)c(Cl)cc1OC(C)=O` are 0.388 µM, 83% and 62%.
On the same counts, the results for `CC(C)(C)C(=O)OCC(CNC(=O)Cc1ccc(N)c(Cl)c1)Cc1ccc(C(C)(C)C)cc1` (stereo not given) are 0.79 µM, 85% and 24%.
For `COc1cc(CC(=O)NCC(COC(=O)C(C)(C)C)Cc2ccc(C(C)(C)C)cc2)cc(Br)c1O` (stereo not given), the Ki turned out to be 0.0094 µM in assay [1] and 0.00877 µM in assay [5] (read-out: Ki). Further, the EC50 result in assay [4] (cho) was “Not Active”.
In assay [1], `COc1cc(CC(=O)NCC(COC(=O)C(C)(C)C)Cc2ccc(C)c(C)c2)c(I)cc1O` (stereo not given) registered a Ki of 0.116 µM. For the same compound, the Activity in assay [2] stood at 23%. Also, the inhibition in assay [3] amounted to 53%.
On the same counts, the results for `COc1cc(CC(=O)NCc2ccc(C(C)(C)C)cc2)cc(Br)c1OC(C)=O` are 0.166 µM, 9% and 89%.
With `COc1cc(CC(=O)NCC(COC(=O)C(C)(C)C)Cc2ccc(C(C)(C)C)cc2)cc(Br)c1OC(C)=O` (stereo not given), the Ki amounted to 0.0136 µM in assay [1] and 0.072 µM in assay [5] (read-out: Ki). The EC50 entry in assay [4] (cho) is given as “Not Active”.
On the same counts, the results for `COc1cc(CC(=O)NCc2ccc(C(C)(C)C)cc2)cc(I)c1OC(C)=O` are 0.094 µM, 0.0479 µM and “Not Active”.
On the same counts, the results for `CC(C)(C)C(=O)OCC(CNC(=O)Cc1cc(Br)c(O)c(Br)c1)Cc1ccc(C(C)(C)C)cc1` (stereo not given) are 0.0202 µM, 0.0107 µM and “Not Active”.
`COc1cc(CC(=O)NCC(COC(=O)C(C)(C)C)Cc2ccc(C(C)(C)C)cc2)c(Cl)cc1O` (stereo not given): the Ki in assay [1] was 0.0376 µM. Besides, the Activity in assay [2] was 61%. In assay [3], the inhibition was found to be 39%.
`COc1cc(CC(=O)NCC(COC(=O)C(C)(C)C)Cc2ccc(C(C)(C)C)cc2)ccc1O` (stereo not given): the Ki in assay [1] is 0.0131 µM; in assay [5] (cho), “Not Active”. In addition, the EC50 in assay [4] (read-out: EC50) is 0.00408 µM.
`COc1cc(CC(=O)NCc2ccc(C(C)(C)C)cc2)cc(I)c1O`: the Ki was determined as 0.089 µM in assay [1] and 0.0172 µM in assay [5] (read-out: Ki). For the same compound, in assay [4] (cho), the EC50 result is “Not Active”.
For the compound `COc1cc(CC(=O)NCC(COC(=O)C(C)(C)C)Cc2ccc(C)c(C)c2)cc(I)c1O` (stereo not given), the Ki in assay [1] worked out at 1.63 µM; in assay [5] (read-out: Ki), 0.225 µM. Also, the Activity in assay [2] was found to be 6%.
In assay [1], `COc1cc(CC(=O)NCC(COC(=O)C(C)(C)C)Cc2ccc(C(C)(C)C)cc2)c(Br)cc1OC(C)=O` (stereo not given) yielded a Ki of 0.0349 µM. Further, in assay [2], the Activity came to 22%. The inhibition in assay [3] is 63%.
Take `COc1cc(CC(=O)NCc2ccc(C(C)(C)C)cc2)c(Cl)cc1O`: the Ki in assay [1] is 0.486 µM; in assay [5] (cho), “Not Active”. Besides, the EC50 in assay [4] (read-out: EC50) turned out to be 0.135 µM.
Regarding `CCCCCCCCC(=O)NCc1cc(OC)c(O)cc1I`, the EC50 entry in assay [4] (cho) is listed as “Not Active”.
Regarding `COc1cc(CC(=O)NCC(COC(=O)C(C)(C)C)Cc2ccc(C(C)(C)C)cc2)cc(Cl)c1OC(C)=O` (stereo not given), the Ki in assay [1] was found to be 0.021 µM. Further, the Activity in assay [2] turned out to be 28%. The inhibition in assay [3] was determined as 58%.
In the case of `COc1cc(CC(=O)NCC(COC(=O)C(C)(C)C)Cc2ccc(C(C)(C)C)cc2)ccc1N` (stereo not given), the results for the Ki in assay [1] and in assay [5] (cho) were 0.108 µM and “Not Active”, respectively. For the same compound, in assay [4] (read-out: EC50), the EC50 is 0.0229 µM.
On to `CC(C)(C)C(=O)OCC(CNC(=O)Cc1ccc(N)c(Br)c1)Cc1ccc(C(C)(C)C)cc1` (stereo not given), for which the Ki in assay [1] amounted to 0.057 µM. In assay [2], the Activity came to 59%. For the same compound, the inhibition in assay [3] is 27%.
For the compound `COc1cc(CC(=O)NCC(COC(=O)C(C)(C)C)Cc2ccc(C(C)(C)C)cc2)c(I)cc1OC(C)=O` (stereo not given), the Ki in assay [1] is 0.0195 µM; in assay [5] (read-out: Ki), 0.053 µM. For the same compound, in assay [4] (cho), the EC50 entry is “Not Active”.
Take `COc1cc(CC(=O)NCc2ccc(C(C)(C)C)cc2)cc(Br)c1O`: the Ki in assay [1] stood at 0.091 µM; in assay [5] (read-out: Ki), 0.168 µM. The Activity in assay [2] turned out to be 11%.
Regarding `CC(C)(C)C(=O)OCC(CNC(=O)Cc1cc(Br)cc(Br)c1)Cc1ccc(C(C)(C)C)cc1` (stereo not given), the Ki amounted to 0.21 µM in assay [1] and 0.108 µM in assay [5] (read-out: Ki). The EC50 entry in assay [4] (cho) is “Not Active”.
In assay [1], `COc1cc(CC(=O)NCC(COC(=O)C(C)(C)C)Cc2ccc(C(C)(C)C)cc2)c(Cl)cc1OC(C)=O` (stereo not given) yielded a Ki of 0.0251 µM. In addition, the Activity in assay [2] was determined as 53%. Also, the inhibition in assay [3] is 36%.
On the same counts, the results for `COc1cc(CC(=O)NCC(COC(=O)C(C)(C)C)Cc2ccc(C(C)(C)C)cc2)c(Br)cc1O` (stereo not given) are 0.0253 µM, 21% and 76%.
On the same counts, the results for `COc1cc(CC(=O)NCc2ccc(C(C)(C)C)cc2)cc(Cl)c1O` are 0.164 µM, 25% and 66%.
On the same counts, the results for `COc1cc(CC(=O)NCC(COC(=O)C(C)(C)C)Cc2ccc(C)c(C)c2)cc(I)c1OC(C)=O` (stereo not given) are 4.53 µM, 12% and 59%.
As for `COc1cc(CC(=O)NCC(COC(=O)C(C)(C)C)Cc2ccc(C(C)(C)C)cc2)cc(Br)c1N` (stereo not given), the values for the Ki in assay [1] and in assay [5] (read-out: Ki) were 0.0791 µM and 0.0034 µM, respectively. Also, the 50% effective concentration (EC50) result in assay [4] (cho) is reported as “Not Active”.
In turn, `COc1cc(CC(=O)NCc2ccc(C(C)(C)C)cc2)c(I)cc1O` came in with a Ki in assay [1] of 0.85 µM. Besides, the Activity in assay [2] stood at 17%. Besides, in assay [3], the inhibition stood at 55%.
For `COc1cc(CC(=O)NCc2ccc(C(C)(C)C)cc2)cc(Cl)c1OC(C)=O`, the Ki in assay [1] is 0.205 µM; in assay [5] (read-out: Ki), 0.57 µM. For the same compound, the Activity in assay [2] came out at 22%.
The compound `COc1cc(CC(=O)NCc2ccc(C(C)(C)C)cc2)c(Br)cc1O` returned a Ki in assay [1] of 0.364 µM. Moreover, the Activity in assay [2] amounted to 37%. Moreover, the inhibition in assay [3] was found to be 42%.
With `COc1cc(CC(=O)NCC(COC(=O)C(C)(C)C)Cc2ccc(C(C)(C)C)cc2)cc(I)c1OC(C)=O` (stereo not given), the Ki in assay [1] came out at 0.0203 µM; in assay [5] (read-out: Ki) it was 0.0191 µM. For the same compound, the EC50 result in assay [4] (cho) is on record as “Not Active”.
With `CC(C)(C)C(=O)OCC(CNC(=O)Cc1cc(Cl)c(O)c(Cl)c1)Cc1ccc(C(C)(C)C)cc1` (stereo not given), the Ki turned out to be 0.0093 µM in assay [1] and 0.00426 µM in assay [5] (read-out: Ki). Moreover, the EC50 entry in assay [4] (cho) is given as “Not Active”.
On the same counts, the results for `CC(C)(C)C(=O)OCC(CNC(=O)Cc1cc(Cl)c(N)c(Cl)c1)Cc1ccc(C(C)(C)C)cc1` (stereo not given) are 0.00943 µM, 0.00396 µM and “Not Active”.
For the compound `COc1cc(CC(=O)NCC(COC(=O)C(C)(C)C)Cc2ccc(C(C)(C)C)cc2)c(I)cc1O` (stereo not given), the Ki in assay [1] was determined as 0.0209 µM; in assay [5] (read-out: Ki), 0.0135 µM. Besides, the EC50 entry in assay [4] (cho) is “Not Active”.
`COc1cc(CC(=O)NCC(COC(=O)C(C)(C)C)Cc2ccc(C)c(C)c2)cc(Br)c1O` (stereo not given) came in with a Ki in assay [1] of 0.0564 µM. Further, in assay [2], the Activity was 43%. Besides, the inhibition in assay [3] stood at 62%.
On the same counts, the results for `COc1cc(CC(=O)NCc2ccc(C(C)(C)C)cc2)c(Br)cc1OC(C)=O` are 0.393 µM, 60% and 59%.
On the same counts, the results for `COc1cc(CC(=O)NCC(COC(=O)C(C)(C)C)Cc2ccc(C(C)(C)C)cc2)c(Br)cc1NS(C)(=O)=O` (stereo not given) are 0.0429 µM, 14% and 64%.
